Source: paper PMC10401072 (Cancer discovery, 2023)

What was measured:
[1] = tested on: pERK in MIA PaCa-2 tumors; experiment: Animal PK/PD study: pERK in tumors; format: in vivo, mouse; conditions: single oral dose 30 mg/kg
How it was run: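 Female Foxn1nu mice bearing subcutaneous right-flank xenografts (5 × 10^6 cells) grown to about 500 mm3 and randomized by size into groups of three. Each received one 30 mg/kg oral gavage dose in 20% hydroxypropyl-β-cyclodextrin/50 mmol/L citric acid, pH 4. Tumors were taken at 1, 8, 24 and 48 h and lysed in NP-40 buffer. pERK was immunoblotted in 250 μg lysate, normalized to GAPDH and vehicle controls, as POC.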

[2] = Patient pharmacokinetic assessment; format: in vivo, human
How it was run: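 Compound was given as powder in capsule. Plasma was sampled before treatment and at set intervals after dosing on cycle 1 days 1 and 18 at the starting monotherapy dose. Drug level was measured by a validated LC-MS/MS assay.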

[3] = tested on: pERK in ex vivo CSF1-stimulated peripheral blood monocytes; experiment: Patient pharmacodynamic assessment; design: species or system human; conditions: ALK NSCLC patient; 20 mg; 4 hours after dosing on C1D1
How it was run: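 Patient whole blood was shipped refrigerated the same day and processed within a 24 h stability window. Ex vivo stimulation used 9 ng/mL recombinant human M-CSF for 12 min at room temperature, with unstimulated control. Staining with CD45, CD14, ERK1/2 and pERK1/2 (T202/Y204) antibodies ran 30 min in the dark. Flow cytometry excluded doublets and gated CD45+CD14+ monocytes. pERK1/2 MFI was normalized to the unstimulated sample.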

[4] = tested on: EML4-ALK fusion-positive NSCLC; format: in vivo, human; conditions: after 6 weeks monotherapy, 20 mg BIW
[5] = tested on: metastatic BRAF V600E colorectal cancer; experiment: Phase 1 trial tumor response; format: in vivo, human; conditions: after 6 weeks monotherapy; new lesions
How it was run: (§1)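 Tumor response was assessed by CT imaging every 6 weeks per RECIST v1.1 during oral monotherapy (powder in capsule) on the phase I trial.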

[6] = tested on: KRAS G12D mutant low-grade serous ovarian cancer; experiment: Phase 1 trial tumor response; format: in vivo, human; conditions: after 6 weeks of monotherapy
How it was run: as §1

[7] = tested on: GOPC-ROS1 fusion-positive pancreatic adenocarcinoma; experiment: Phase 1 trial tumor response; format: in vivo, human
[8] = Phase 1 trial safety; format: in vivo, human; conditions: single patient, monotherapy followed by combination, first dose level
How it was run: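 Lead-in monotherapy ran 2 cycles/6 weeks. Matched targeted therapy was then added at labeled doses upon radiographic progression, if no ongoing grade ≥3 toxicity or DLT. The SHP2 inhibitor restarted one dose level below the highest safe monotherapy dose. Intrapatient escalation was allowed after 1 cycle. Adverse events were graded by CTCAE v5.0, and dose changes followed a prescribed algorithm.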

[9] = cited from earlier work

## Nc1nccc(Sc2cnc(N3CCC4(CC3)Cc3ccccc3[C@H]4N)nn2)c1Cl [PF-07284892]
[1]
  suppression of pERK in tumors: significant suppression
[2]; ALK NSCLC patient, 20 mg orally BIW, 4 hours after C1D1 dose
  plasma level of PF-07284892: 41 ng/mL
[2]; ALK NSCLC patient, 20 mg orally BIW, pre-dose C1D18, 3 days after prior dose
  plasma level of PF-07284892: 29 ng/mL
[2]; BRAF V600E CRC patient, 20 mg BIW, C1D1
  plasma level of PF-07284892: 56 ng/mL
[2]; BRAF V600E CRC patient, 20 mg BIW, C1D18
  plasma level of PF-07284892: 35 ng/mL
[3]
  decrease in pERK levels in peripheral blood monocytes: 80%
[4]
  change in target lesions on CT: +50%
  response (RECIST 1.1): progressive disease
[5]
  change in target lesions: +43%
[6]
  tumor growth in two target lesions: +6%
[7]; after 6 weeks of monotherapy
  change in two target lesion liver metastases: +26%
[8]
  dose-limiting toxicities (DLTs): no DLTs

## Cc1nc(N2CCC3(CC2)CO[C@@H](C)[C@H]3N)c(CO)nc1Sc1ccnc(N)c1Cl [RMC-4630]
[9]
  monotherapy activity in FIH trials: limited monotherapy activity

## C[C@@H]1OCC2(CCN(c3cnc(Sc4ccnc(N)c4Cl)c(N)n3)CC2)[C@@H]1N [TNO155]
[9]
  monotherapy activity in FIH trials: limited monotherapy activity

## C[C@H]1CNC(=O)c2cnn3ccc(nc23)N[C@H](C)c2cc(F)ccc2O1 [repotrectinib, reference compound]
[7]; pre-study therapy, patient history
  time to progression on previous therapy: ~ 10 months
